Measurements taken from the RNAGym collection of RNA variant scans (doi:10.1002/anie.201605470).

B1: Osa-1-4 twister ribozyme (parent)
chain: CCGCCUAACACUGCCAAUGCCGGUCCCAAGCCCGGAUAAAAGUGGAGGGGGCGG

Variants of: B1
Test: self-cleavage, relative activity (ratio to wild type); higher = more cleavage; co-transcriptional
Method in brief: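 A DNA template encoding a 54-nucleotide twister ribozyme from Oryza sativa was made so that each of the 48 positions downstream of the cleavage site carried 97 % wild-type base and 1 % of each other base. Transcription in vitro ran for 2 h at 37 °C, during which the ribozyme could cleave itself. Reverse transcription used a template-switching oligonucleotide, and the products were PCR-amplified and deep-sequenced. Each read was scored as cleaved or uncleaved by whether upstream sequence was present, and relative activity is the fraction cleaved normalised to wild type.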

self-cleavage, 0.21:
C9G U43G

self-cleavage, 0.53:
C9U U18C

self-cleavage, 0.02:
C9A G30C
C9A G30A
C9A G23U
A8U U24G
C9A G51C
C9A G13A
A10C A29C
A10C A29U
A10C C14A
A8U G13U
A10C C27G
A10C C27U
C9A G48C
C9A G48A
C9A G48U
A10C C31A

self-cleavage, 0.29:
C9G G34A

self-cleavage, 0.19:
C9A G34A

self-cleavage, 0.68:
C9U U43A
C9U G22A

self-cleavage, 0.47:
C9G G35A
C9A G44A

self-cleavage, 0.87:
C9G U43A

self-cleavage, 0.67:
C9U G44C

self-cleavage, 0.01:
C9A G30U
C9A G23C
A10C C25G
C9U U24G

self-cleavage, 0.08:
A8U G19A
A10C A17U
A8U G51U
A8U G23A
C9U G19U
C9G G48C
A8U G22U
A10C C20U
A10C C20A
C9A G34C

self-cleavage, 0.49:
A8U C52G

self-cleavage, 0.85:
C9U U37G
C9G U18A

self-cleavage, 0.17:
C9U G53U

self-cleavage, 0.32:
C9A G35U

self-cleavage, 0.69:
C9U G44U

self-cleavage, 0.95:
C9G G44U

self-cleavage, 0.43:
C9A G54A

self-cleavage, 0.57:
C9U U18G
A8U C52U

self-cleavage, 0.12:
C9G G34U
A8U G22A
C9G G51U

self-cleavage, 0.14:
A8U G51A
C9A U43G

self-cleavage, 0.34:
C9A G54C

self-cleavage, 0.59:
C9G G50C

self-cleavage, 0.03:
A8U G19C
A8U U24A
A10C A17C
C9A G13C
C9G G13C
C9G G13U
A10C A29G
A10C C25A
C9A G42U
A10C C14U
A8U G13C
A8U G23U
C9A G47U
C9A G47C
A10C A36C
A8U G42U
A8U G22C
A10C C20G
C9U G22C

self-cleavage, 0.4:
C9U U37A
C9U U43G

self-cleavage, 0.37:
C9A U43A

self-cleavage, 0.3:
C9G G34C

self-cleavage, 0.66:
C9G U18C

self-cleavage, 0.92:
C9G U37G

self-cleavage, 0.1:
A10C A17G
A8U U12A
A8U G42A
C9A G19A

self-cleavage, 0.09:
A8U G44C
C9A G42A
C9G G49A
C9G G49U
A10C A36U

self-cleavage, 0.84:
C9G G50U

self-cleavage, 0.06:
C9A G23A
C9G G13A
A8U G47A
A10C A39G
C9G G49C
C9U U24A
C9U U24C
A10C C27A
A8U U12C
A8U G42C
C9G G48U
C9G G51C
A10C A41U

self-cleavage, 0.5:
C9A G44C

self-cleavage, 0.23:
C9G G51A

self-cleavage, 0.73:
C9G U18G

self-cleavage, 1.04:
C9G G44C

self-cleavage, 0.82:
C9U U37C
C9G G44A

self-cleavage, 0.6:
C9U U18A

self-cleavage, 0.44:
C9G G35U

self-cleavage, 0.48:
C9G G50A

self-cleavage, 0.63:
C9U G53A
C9A G44U

self-cleavage, 0.36:
C9A G54U

self-cleavage, 0.76:
C9U G44A
C9G U37A

self-cleavage, 0.04:
C9A U24A
C9A G13U
A8U G49C
A10C C25U
C9U G51C
C9A G42C
A10C C14G
A8U G51C
A8U G23C
C9A G19C

self-cleavage, 0.27:
A8U G44A

self-cleavage, 0.28:
C9U G51A

self-cleavage, 0.05:
C9G G42U
A8U G19U
A8U U24C
C9A G51U
C9U G53C
A8U G49U
A8U G49A
A8U G47U
A8U G47C
A10C A39C
A10C A39U
A8U G13A
C9A G47A
C9U G19C
A10C A41C

self-cleavage, 0.07:
C9G G42C
C9A U24C
C9A U24G
A8U U12G
C9A U43C
C9G G48A
C9A G19U

self-cleavage, 0.24:
C9A G35A

self-cleavage, 0.11:
C9G G42A
C9U G51U
A10C A36G
C9A G35C
A10C A41G
C9A G34U

self-cleavage, 0.16:
C9G G35C
C9U U43C
C9G U43C

self-cleavage, 0.13:
C9A G51A
A8U G44U

self-cleavage, 0.26:
C9U G19A
C9U G22U
